Assay [1] addresses T1, Peroxisome proliferator-activated receptor delta (Homo sapiens) (UniProt Q03181).
T1 sequence (whole entry): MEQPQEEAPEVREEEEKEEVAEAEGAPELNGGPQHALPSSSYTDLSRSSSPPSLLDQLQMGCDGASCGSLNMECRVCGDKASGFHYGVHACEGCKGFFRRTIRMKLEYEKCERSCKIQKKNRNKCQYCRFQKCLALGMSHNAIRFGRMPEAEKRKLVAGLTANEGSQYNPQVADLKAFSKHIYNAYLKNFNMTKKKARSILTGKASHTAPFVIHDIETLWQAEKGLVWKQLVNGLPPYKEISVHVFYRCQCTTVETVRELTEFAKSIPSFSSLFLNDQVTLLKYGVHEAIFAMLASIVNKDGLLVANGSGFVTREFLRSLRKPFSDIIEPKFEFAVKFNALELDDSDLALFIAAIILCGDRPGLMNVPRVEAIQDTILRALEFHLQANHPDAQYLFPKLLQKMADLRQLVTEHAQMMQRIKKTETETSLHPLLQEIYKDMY
Put plainly: Antagonist activity at recombinant PPARdelta LBD expressed in HEK293T cells co-expressing GAL4 DBD assessed as inhibition of GW1516-induced transactivation at 20 uM by luciferase reporter gene assay. The class given is functional, cell-based. The settings on record: HEK-293T. The procedure, abridged:
(§1)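 One-hybrid assay in HEK293T cells cotransfected with a Gal4 DBD–NR-LBD fusion (RXRα, LXRα, GR, PR, PPARδ or PPARγ) plus UAS-TK-Luc reporter. Compound was 20 μM, given alone or with agonist: 9cRA 0.1 μM (RXRα), TO901317 0.5 μM (LXRα), dexamethasone 50 nM (GR), progesterone 100 nM (PR), GW1516 10 μM (PPARδ), rosiglitazone 10 μM (PPARγ). Luciferase read-out; three independent experiments.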

Assay [2] concerns the target T1, Peroxisome proliferator-activated receptor delta (Homo sapiens). Put plainly: Agonist activity at recombinant PPARdelta LBD expressed in HEK293T cells co-expressing GAL4 DBD at 20 uM by transactivation assay. Format: functional, cell-based. The following applies: HEK-293T. The procedure, abridged: as §1
In assay [3] the target is T2, Glucocorticoid receptor (Homo sapiens) (UniProt P04150).
T2 sequence (whole entry): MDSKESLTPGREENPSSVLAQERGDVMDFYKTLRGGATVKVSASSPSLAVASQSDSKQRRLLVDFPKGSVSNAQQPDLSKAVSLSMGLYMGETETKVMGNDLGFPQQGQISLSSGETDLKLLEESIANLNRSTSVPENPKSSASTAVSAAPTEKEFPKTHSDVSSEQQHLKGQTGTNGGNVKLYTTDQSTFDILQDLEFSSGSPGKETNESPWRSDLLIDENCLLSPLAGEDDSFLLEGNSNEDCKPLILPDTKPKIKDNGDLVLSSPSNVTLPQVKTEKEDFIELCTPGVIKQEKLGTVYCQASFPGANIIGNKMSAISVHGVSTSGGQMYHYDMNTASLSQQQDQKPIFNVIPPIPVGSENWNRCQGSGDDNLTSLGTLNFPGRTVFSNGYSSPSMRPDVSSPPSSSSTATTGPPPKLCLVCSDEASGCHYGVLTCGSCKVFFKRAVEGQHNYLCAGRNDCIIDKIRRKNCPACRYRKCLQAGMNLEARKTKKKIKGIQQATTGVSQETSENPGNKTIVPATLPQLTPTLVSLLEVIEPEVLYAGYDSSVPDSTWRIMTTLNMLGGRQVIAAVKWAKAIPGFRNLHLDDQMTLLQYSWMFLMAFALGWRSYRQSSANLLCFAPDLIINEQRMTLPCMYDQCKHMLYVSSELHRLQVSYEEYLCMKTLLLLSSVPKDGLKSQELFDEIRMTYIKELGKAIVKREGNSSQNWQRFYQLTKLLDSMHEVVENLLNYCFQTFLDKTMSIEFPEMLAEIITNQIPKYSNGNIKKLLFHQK
Put plainly: Antagonist activity at recombinant GR LBD expressed in HEK293T cells co-expressing GAL4 DBD assessed as inhibition of dexamethasone-induced transactivation at 20 uM by luciferase reporter gene assay. Format: functional, cell-based. The settings on record: HEK-293T. The procedure, abridged: as §1

Assay [4] deals with Mus musculus. Kind of assay: Reduction of serum triglyceride level in cholesterol-fed C57BL/6 mouse at 100 mg/kg, po after 10 days. The class given is functional. Set-up: scale not given: the % may be the effect or the level left. The procedure, abridged:
(§2)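 Male C57BL/6 mice, 8–12 weeks old, were randomized into five groups of nine. Control mice had ground chow; the other groups had chow with 2% cholesterol. Compound (50 or 100 mg/kg) or reference (100 mg/kg) was suspended in 0.5% CMC-Na and given by oral gavage; control and vehicle mice got 0.5% CMC-Na. Serum and hepatic triglyceride and total cholesterol were measured.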

For assay [5], the system named is Mus musculus. Put plainly: Reduction of hepatic triglyceride level in cholesterol-fed C57BL/6 mouse administered orally after 10 days. Format: functional, organism-based. The procedure, abridged:
as §2

The target of assay [6] is T3, Peroxisome proliferator-activated receptor gamma (Homo sapiens) (UniProt P37231).
T3 sequence (whole entry): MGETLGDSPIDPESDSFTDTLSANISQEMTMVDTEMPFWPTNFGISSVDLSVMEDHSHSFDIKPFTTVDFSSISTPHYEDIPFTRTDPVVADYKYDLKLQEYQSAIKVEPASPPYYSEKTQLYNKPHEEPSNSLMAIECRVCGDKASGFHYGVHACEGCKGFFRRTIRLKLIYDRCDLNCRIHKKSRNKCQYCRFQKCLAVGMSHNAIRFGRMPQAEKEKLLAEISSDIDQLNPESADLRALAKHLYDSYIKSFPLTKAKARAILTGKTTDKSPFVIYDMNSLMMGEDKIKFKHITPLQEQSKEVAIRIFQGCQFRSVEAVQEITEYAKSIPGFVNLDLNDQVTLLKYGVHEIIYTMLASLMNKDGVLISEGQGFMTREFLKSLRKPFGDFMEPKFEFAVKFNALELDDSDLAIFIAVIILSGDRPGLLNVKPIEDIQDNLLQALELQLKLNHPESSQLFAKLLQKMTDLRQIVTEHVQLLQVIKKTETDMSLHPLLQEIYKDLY
Kind of assay: Antagonist activity at recombinant PPARgamma LBD expressed in HEK293T cells co-expressing GAL4 DBD assessed as inhibition of rosiglitazone-induced transactivation at 20 uM by luciferase reporter gene assay. The following applies: HEK-293T. The class given is functional, cell-based. The procedure, abridged: as §1
(In a reporter assay the amount or activity of a reporter protein is the signal.)

Assay [7] deals with T2, Glucocorticoid receptor (Homo sapiens). Kind of assay: Agonist activity at recombinant glucocorticoid receptor LBD expressed in HEK293T cells co-expressing GAL4 DBD at 20 uM by transactivation assay. The following applies: HEK-293T. Format: functional, cell-based. The procedure, abridged:
as §1

The source made the active and inactive calls. No cut-off for these calls is given here.

Inhibition and Activity data for 1 compound are collected here from ChEMBL document CHEMBL2169822, “Discovery and optimization of 1,3,4-trisubstituted-pyrazolone derivatives as novel, potent, and nonsteroidal farnesoid X receptor (FXR) selective antagonists” (J Med Chem, 2012).

Consider `COc1cc(/C=C2\C(=O)N(c3cccc([N+](=O)[O-])c3)N=C2c2ccccc2)ccc1O`, for which the inhibition result in assay [1], in assay [3] and in assay [6] was “inactive” throughout. Besides, the outcome in assay [2] and in assay [7] was inactive. The Activity is 60.3% with Mus musculus [4] and “Dose-dependent effect” in the assay with Mus musculus [5].
